# Results pooled from the literature.
# Protocols differ between the studies behind these lines.
# Organism: Staphylococcus aureus
Compound,assay,system,setting,measurement,value
C[C@H]1COc2c(N3CCN(C)CC3)c(F)cc3c(=O)c(C(=O)O)cn1c23,microbial killing,ATCCBAA1717 MRSA,,MBC,0.48 µg/mL
COc1c(N2CC3CCCNC3C2)c(F)cc2c(=O)c(C(=O)OCc3cnc([N+](=O)[O-])s3)cn(C3CC3)c12 (stereo not drawn),microbial growth,ATCC29213,,MIC,0.09 µM
O=c1ccc2nc3ccc(OCc4ccc([N+](=O)[O-])o4)cc3oc-2c1,microbial growth,,24 h,MIC,> 32 µg/mL
CO[C@@H]1[C@@H](OC(N)=O)[C@@H](O)[C@H](Oc2ccc3c(O)c(NC(=O)c4ccc(O)c(CC=C(C)C)c4)c(=O)oc3c2C)OC1(C)C,microbial growth,MRSA,"drug-resistant strain, clinical isolate",MIC,0.25 µg/mL
CN[C@H](CC(C)C)C(=O)N[C@H]1C(=O)N[C@@H](CC(N)=O)C(=O)N[C@H]2C(=O)N[C@H]3C(=O)N[C@H](C(=O)N[C@H](C(=O)O)c4cc(O)cc(O)c4-c4cc3ccc4O)[C@H](O)c3ccc(c(Cl)c3)Oc3cc2cc(c3O[C@@H]2O[C@H](CO)[C@@H](O)[C@H](O)[C@H]2O[C@H]2C[C@](C)(N)[C@H](O)[C@H](C)O2)Oc2ccc(cc2Cl)[C@H]1O,"microbial killing, broth dilution",MRSA,drug-resistant strain,MBC,0.67 µM
COc1c(N2C[C@@H]3CCCN[C@@H]3C2)c(F)cc2c(=O)c(C(=O)O)cn(C3CC3)c12,microbial growth,ATCC29213,,MIC,0.07 µM
Oc1c(Cl)cc(Cl)cc1-c1[nH]c(Cl)c(Cl)c1Cl,microbial growth,ATCC29213 MSSA,,MIC,0.29 µM
C[C@@H]1CN2c3c(cc4c(N5C(=O)OC[C@@H]5C)noc4c3F)CC3(C(=O)NC(=O)NC3=O)[C@H]2[C@H](C)O1,"microbial growth, broth dilution",ATCC29213,,MIC,1 µg/mL
CN[C@H](CC(C)C)C(=O)N[C@H]1C(=O)N[C@@H](CC(N)=O)C(=O)N[C@H]2C(=O)N[C@H]3C(=O)N[C@H](C(=O)N[C@H](C(=O)O)c4cc(O)cc(O)c4-c4cc3ccc4O)[C@H](O)c3ccc(c(Cl)c3)Oc3cc2cc(c3O[C@@H]2O[C@H](CO)[C@@H](O)[C@H](O)[C@H]2O[C@H]2C[C@](C)(N)[C@H](O)[C@H](C)O2)Oc2ccc(cc2Cl)[C@H]1O,microbial killing,ATCCBAA1717 MRSA,,MBC,1.95 µg/mL
